Results from ChEMBL document CHEMBL5705905, “Pharmacological targeting of kinases MST1 and MST2 augments tissue repair and regeneration” (Sci Transl Med, 2016).
Activity calls are given as the source filed them. The rule behind the calls is not given here.

Experiments:
[1] = target: Leukocyte tyrosine kinase receptor (Homo sapiens) (UniProt P29376); experiment: Inhibition of LTK (unknown origin) assessed as remaining activity at 1 uM by Kinome scan method relative to control
[2] = target: Mitogen-activated protein kinase kinase kinase 2 (Homo sapiens, UniProt Q9Y2U5); experiment: Binding affinity to MAP3K2 (unknown origin) assessed as dissociation constant
[3] = target: Activin receptor type-1-like (Homo sapiens) (UniProt P37023); experiment: Inhibition of ACVRL1 (unknown origin) assessed as remaining activity at 1 uM by Kinome scan method relative to control
How it was run: (§1)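 Active-site-dependent competition-binding (KINOMEscan) panel of 468 kinases, test compound at 1 μM (from a 10 mM DMSO stock). Read-out is ctrl% = (test signal − positive control signal)/(negative control signal − positive control signal) × 100. DMSO is the negative control (100%) and a control compound is the positive control (0%). Lower ctrl% means tighter binding.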

[4] = system: Receptor-type tyrosine-protein kinase FLT3 (Homo sapiens), P36888 [N841I]; experiment: Inhibition of FLT3 N841I mutant (unknown origin) assessed as remaining activity at 1 uM by Kinome scan method relative to control
[5] = target: Tyrosine-protein kinase ABL1 (Homo sapiens) (UniProt P00519); experiment: Inhibition of ABL1 (unknown origin) assessed as remaining activity at 1 uM by Kinome scan method relative to control; how it was run: as §1
[6] = target: Dual specificity mitogen-activated protein kinase kinase 4 (Homo sapiens) (UniProt P45985); experiment: Inhibition of MEK4 (unknown origin) assessed as remaining activity at 1 uM by Kinome scan method relative to control
Chain of Dual specificity mitogen-activated protein kinase kinase 4 (Homo sapiens) (P45985 whole entry): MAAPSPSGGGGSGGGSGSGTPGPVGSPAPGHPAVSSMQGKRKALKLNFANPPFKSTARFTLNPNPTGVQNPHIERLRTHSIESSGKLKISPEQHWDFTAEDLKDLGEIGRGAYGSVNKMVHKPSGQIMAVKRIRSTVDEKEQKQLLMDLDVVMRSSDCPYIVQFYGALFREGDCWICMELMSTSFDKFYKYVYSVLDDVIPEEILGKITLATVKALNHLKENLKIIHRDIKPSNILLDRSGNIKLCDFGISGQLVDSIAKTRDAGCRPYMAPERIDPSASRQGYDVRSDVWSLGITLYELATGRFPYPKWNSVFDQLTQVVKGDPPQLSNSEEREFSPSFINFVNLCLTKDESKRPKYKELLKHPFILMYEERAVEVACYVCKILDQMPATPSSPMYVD

[7] = system: Epidermal growth factor receptor (Homo sapiens), P00533 [G719S]; experiment: Inhibition of EGFR G719S mutant (unknown origin) assessed as remaining activity at 1 uM by Kinome scan method relative to control
[8] = target: Serine/threonine-protein kinase 3 (Homo sapiens, UniProt Q13188, D109A)
Chain of Serine/threonine-protein kinase 3 (Homo sapiens, UniProt Q13188, D109A) (Q13188 whole entry D109A): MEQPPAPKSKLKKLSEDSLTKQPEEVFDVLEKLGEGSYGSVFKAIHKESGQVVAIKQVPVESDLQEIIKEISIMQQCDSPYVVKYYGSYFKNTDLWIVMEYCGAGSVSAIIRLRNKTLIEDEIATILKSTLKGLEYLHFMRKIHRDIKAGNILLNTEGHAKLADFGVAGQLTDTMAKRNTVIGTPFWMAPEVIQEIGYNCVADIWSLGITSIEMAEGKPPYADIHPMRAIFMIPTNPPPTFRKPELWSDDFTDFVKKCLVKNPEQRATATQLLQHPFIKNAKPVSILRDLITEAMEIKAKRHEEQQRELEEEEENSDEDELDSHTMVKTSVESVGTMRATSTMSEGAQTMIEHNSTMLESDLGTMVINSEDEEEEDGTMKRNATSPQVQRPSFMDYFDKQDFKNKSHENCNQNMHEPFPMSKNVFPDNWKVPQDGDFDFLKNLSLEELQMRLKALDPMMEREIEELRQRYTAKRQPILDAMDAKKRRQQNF

[9] = target: Tyrosine-protein kinase Blk (Homo sapiens) (UniProt P51451); experiment: Inhibition of BLK (unknown origin) assessed as remaining activity at 1 uM by Kinome scan method relative to control; how it was run: as §1
Chain of Tyrosine-protein kinase Blk (Homo sapiens) (P51451 2-505 limits assumed): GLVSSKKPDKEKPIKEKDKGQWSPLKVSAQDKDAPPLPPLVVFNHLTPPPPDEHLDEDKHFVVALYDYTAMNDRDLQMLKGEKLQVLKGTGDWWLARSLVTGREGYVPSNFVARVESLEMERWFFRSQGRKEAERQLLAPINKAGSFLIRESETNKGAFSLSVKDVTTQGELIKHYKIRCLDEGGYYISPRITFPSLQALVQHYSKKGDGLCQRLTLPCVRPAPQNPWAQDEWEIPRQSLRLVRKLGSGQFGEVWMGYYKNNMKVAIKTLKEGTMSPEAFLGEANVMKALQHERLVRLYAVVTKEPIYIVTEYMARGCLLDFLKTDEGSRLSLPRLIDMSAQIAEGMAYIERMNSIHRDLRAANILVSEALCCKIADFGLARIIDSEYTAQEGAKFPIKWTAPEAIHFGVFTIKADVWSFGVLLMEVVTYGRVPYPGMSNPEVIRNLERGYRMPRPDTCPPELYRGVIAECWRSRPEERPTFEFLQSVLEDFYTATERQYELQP

Mus musculus = experiment: Protection against APAP induced liver injury in mouse assessed as decrease in ALT level at 1 mg/kg, ip administered at 1.5 hrs in the presence of NAC; type: functional, organism-based; conditions: Serum
[10] = Binding affinity to phosphorylated ABL1 T315I mutant (unknown origin) assessed as dissociation constant; parameters: species or system Homo sapiens
[11] = MRT (0 to infinity) in male Sprague-Dawley rat at 10 mg/kg, po measured for 24 hrs by LC-MS/MS analysis; type: ADME, organism-based; conditions: in vivo
[12] = target: Mitogen-activated protein kinase kinase kinase kinase 4 (Homo sapiens) (UniProt O95819); experiment: Inhibition of MAP4K4 (unknown origin) assessed as remaining activity at 1 uM by Kinome scan method relative to control
Chain of Mitogen-activated protein kinase kinase kinase kinase 4 (Homo sapiens) (O95819 2-1239 limits assumed): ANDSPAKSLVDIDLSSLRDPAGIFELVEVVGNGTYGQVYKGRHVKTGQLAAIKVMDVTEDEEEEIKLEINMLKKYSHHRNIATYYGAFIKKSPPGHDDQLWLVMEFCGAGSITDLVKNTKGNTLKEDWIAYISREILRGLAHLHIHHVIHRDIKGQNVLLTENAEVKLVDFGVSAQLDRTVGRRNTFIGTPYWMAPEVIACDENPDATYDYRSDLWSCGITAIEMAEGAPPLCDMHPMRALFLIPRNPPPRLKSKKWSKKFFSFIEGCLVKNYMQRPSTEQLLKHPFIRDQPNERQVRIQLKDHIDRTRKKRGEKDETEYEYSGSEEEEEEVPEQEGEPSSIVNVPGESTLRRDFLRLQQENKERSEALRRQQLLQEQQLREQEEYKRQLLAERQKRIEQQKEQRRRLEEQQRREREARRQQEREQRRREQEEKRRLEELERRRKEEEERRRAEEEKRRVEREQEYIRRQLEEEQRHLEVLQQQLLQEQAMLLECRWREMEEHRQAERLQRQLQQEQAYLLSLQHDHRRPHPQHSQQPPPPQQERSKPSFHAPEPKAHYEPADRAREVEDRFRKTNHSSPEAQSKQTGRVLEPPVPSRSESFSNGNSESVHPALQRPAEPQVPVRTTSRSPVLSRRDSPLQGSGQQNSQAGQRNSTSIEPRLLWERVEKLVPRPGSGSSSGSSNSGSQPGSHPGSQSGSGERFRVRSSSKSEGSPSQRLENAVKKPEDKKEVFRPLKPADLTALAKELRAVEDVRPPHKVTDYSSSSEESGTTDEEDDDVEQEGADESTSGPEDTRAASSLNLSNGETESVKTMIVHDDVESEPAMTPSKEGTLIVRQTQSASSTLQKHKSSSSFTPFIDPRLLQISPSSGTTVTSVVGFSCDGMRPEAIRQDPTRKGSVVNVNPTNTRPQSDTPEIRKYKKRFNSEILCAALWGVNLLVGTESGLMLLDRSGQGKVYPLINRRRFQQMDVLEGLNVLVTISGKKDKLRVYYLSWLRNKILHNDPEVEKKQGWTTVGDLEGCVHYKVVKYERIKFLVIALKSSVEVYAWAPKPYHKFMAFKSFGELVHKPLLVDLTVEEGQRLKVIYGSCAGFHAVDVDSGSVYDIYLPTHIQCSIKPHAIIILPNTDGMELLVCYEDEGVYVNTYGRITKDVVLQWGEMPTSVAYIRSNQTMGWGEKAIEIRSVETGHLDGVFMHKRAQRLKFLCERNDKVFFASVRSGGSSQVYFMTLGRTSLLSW

[13] = target: Macrophage colony-stimulating factor 1 receptor (Homo sapiens) (UniProt P07333); experiment: Inhibition of CSF1R (unknown origin) assessed as remaining activity at 1 uM by Kinome scan method relative to control
How it was run: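 Active-site-dependent competition-binding profiling (KINOMEscan) at 1 μM against a 468-kinase panel; compound supplied from a 10 mM DMSO stock. Read-out is ctrl% = (test signal − positive control signal)/(negative control signal − positive control signal) × 100. DMSO is the negative control (100%) and a control compound the positive control (0%). Lower ctrl% means tighter binding.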

[14] = target: Serine/threonine-protein kinase 35 (Homo sapiens) (UniProt Q8TDR2); experiment: Inhibition of STK35 (unknown origin) assessed as remaining activity at 1 uM by Kinome scan method relative to control
[15] = target: T1, Serine/threonine-protein kinase 3 (Homo sapiens, UniProt Q13188); experiment: Inhibition of MST2 (unknown origin) in presence of ATP by enzymatic assay
T1 sequence (Q13188 whole entry): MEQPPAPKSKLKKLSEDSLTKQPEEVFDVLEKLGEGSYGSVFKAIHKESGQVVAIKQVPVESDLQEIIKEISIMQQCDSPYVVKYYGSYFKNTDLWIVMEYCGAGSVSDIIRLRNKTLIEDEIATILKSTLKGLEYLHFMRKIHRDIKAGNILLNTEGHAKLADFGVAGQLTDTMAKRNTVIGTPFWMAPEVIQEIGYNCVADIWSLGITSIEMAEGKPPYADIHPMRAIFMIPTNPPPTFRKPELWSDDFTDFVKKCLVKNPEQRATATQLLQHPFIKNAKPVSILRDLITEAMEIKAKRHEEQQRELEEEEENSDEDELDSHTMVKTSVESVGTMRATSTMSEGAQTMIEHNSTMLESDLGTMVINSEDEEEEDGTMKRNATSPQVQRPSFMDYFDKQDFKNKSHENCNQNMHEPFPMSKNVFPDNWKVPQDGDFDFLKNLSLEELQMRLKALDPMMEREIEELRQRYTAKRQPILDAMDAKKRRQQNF

[16] = target: Phosphatidylinositol 4-phosphate 5-kinase type-1 gamma (Homo sapiens, UniProt O60331); experiment: Binding affinity to PIP5K1C (unknown origin) assessed as dissociation constant
Chain of Phosphatidylinositol 4-phosphate 5-kinase type-1 gamma (O60331 whole entry): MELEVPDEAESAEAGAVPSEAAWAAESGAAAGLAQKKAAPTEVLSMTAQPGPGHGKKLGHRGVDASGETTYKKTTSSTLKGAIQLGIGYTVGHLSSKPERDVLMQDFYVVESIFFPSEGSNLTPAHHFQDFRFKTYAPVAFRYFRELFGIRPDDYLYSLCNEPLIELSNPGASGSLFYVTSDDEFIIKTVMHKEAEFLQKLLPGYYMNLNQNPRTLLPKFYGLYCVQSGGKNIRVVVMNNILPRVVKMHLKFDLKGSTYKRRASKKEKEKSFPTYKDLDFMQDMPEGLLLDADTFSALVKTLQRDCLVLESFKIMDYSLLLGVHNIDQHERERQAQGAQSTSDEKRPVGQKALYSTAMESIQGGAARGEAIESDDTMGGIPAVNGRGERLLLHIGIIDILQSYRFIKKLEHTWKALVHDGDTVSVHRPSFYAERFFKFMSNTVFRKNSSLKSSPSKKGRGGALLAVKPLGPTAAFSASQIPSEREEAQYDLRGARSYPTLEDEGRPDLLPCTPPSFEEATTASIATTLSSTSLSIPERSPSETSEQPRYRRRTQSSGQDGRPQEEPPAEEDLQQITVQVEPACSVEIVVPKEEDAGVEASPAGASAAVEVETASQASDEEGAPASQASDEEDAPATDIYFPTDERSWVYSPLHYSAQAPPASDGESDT

[17] = target: Serine/threonine-protein kinase 17B (Homo sapiens) (UniProt O94768); experiment: Inhibition of DRAK2 (unknown origin) assessed as remaining activity at 1 uM by Kinome scan method relative to control
[18] = target: Rhodopsin kinase GRK7 (Homo sapiens) (UniProt Q8WTQ7); experiment: Inhibition of GRK7 (unknown origin) assessed as remaining activity at 1 uM by Kinome scan method relative to control
[19] = target: Dual specificity protein kinase TTK (Homo sapiens) (UniProt P33981); experiment: Inhibition of TTK (unknown origin) assessed as remaining activity at 1 uM by Kinome scan method relative to control
[20] = target: Serine/threonine-protein kinase DCLK3 (Homo sapiens) (UniProt Q9C098); experiment: Inhibition of DCAMKL3 (unknown origin) assessed as remaining activity at 1 uM by Kinome scan method relative to control
[21] = target: Activin receptor type-2A (Homo sapiens) (UniProt P27037); experiment: Inhibition of ACVR2A (unknown origin) assessed as remaining activity at 1 uM by Kinome scan method relative to control; how it was run: as §1
Chain of Activin receptor type-2A (Homo sapiens) (P27037 whole entry): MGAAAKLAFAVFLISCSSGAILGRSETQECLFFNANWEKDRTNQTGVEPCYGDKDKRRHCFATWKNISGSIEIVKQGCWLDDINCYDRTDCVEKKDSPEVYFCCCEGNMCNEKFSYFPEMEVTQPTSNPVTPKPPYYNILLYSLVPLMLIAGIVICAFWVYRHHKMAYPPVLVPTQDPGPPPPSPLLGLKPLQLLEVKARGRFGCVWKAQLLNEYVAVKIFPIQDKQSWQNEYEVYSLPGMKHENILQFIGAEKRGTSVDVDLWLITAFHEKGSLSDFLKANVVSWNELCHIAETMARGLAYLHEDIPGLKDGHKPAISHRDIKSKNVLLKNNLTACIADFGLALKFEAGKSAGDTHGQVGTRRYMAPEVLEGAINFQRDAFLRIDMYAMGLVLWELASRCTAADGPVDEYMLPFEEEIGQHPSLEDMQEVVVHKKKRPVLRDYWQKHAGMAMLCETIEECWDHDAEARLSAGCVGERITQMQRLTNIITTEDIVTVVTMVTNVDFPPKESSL

[22] = target: Serine/threonine-protein kinase MRCK gamma (Homo sapiens) (UniProt Q6DT37); experiment: Inhibition of DMPK2 (unknown origin) assessed as remaining activity at 1 uM by Kinome scan method relative to control
[23] = target: Serine/threonine-protein kinase/endoribonuclease IRE1 (Homo sapiens) (UniProt O75460); experiment: Inhibition of ERN1 (unknown origin) assessed as remaining activity at 1 uM by Kinome scan method relative to control
Chain of Serine/threonine-protein kinase/endoribonuclease IRE1 (Homo sapiens) (O75460 19-977 limits assumed): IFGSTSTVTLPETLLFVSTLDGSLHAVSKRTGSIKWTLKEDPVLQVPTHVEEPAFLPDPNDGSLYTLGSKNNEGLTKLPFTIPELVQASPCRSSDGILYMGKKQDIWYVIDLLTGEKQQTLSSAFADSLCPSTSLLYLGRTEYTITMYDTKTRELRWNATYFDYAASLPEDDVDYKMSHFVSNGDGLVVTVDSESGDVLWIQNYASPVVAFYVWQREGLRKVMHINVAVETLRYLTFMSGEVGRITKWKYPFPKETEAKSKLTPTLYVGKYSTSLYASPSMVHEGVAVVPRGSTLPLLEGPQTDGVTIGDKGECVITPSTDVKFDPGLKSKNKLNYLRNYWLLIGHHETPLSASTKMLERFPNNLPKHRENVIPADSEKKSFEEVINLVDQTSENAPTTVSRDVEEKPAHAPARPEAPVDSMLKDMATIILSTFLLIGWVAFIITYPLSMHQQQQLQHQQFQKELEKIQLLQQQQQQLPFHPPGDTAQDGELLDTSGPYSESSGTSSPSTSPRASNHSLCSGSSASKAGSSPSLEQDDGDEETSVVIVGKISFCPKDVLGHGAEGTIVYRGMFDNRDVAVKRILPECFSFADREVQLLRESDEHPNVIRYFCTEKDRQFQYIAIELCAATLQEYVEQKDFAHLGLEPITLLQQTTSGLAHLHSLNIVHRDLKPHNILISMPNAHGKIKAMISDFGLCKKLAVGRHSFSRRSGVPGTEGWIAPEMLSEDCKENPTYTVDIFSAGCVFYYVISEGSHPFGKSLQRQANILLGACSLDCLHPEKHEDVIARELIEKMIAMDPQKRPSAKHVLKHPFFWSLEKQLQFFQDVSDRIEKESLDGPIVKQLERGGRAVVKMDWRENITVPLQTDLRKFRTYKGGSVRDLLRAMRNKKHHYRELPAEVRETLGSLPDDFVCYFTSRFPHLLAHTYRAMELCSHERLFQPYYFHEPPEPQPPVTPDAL

[24] = target: Serine/threonine-protein kinase Nek10 (Homo sapiens) (UniProt Q6ZWH5); experiment: Inhibition of NEK10 (unknown origin) assessed as remaining activity at 1 uM by Kinome scan method relative to control
[25] = target: Interleukin-1 receptor-associated kinase 4 (Homo sapiens) (UniProt Q9NWZ3); experiment: Inhibition of IRAK4 (unknown origin) assessed as remaining activity at 1 uM by Kinome scan method relative to control

CN1C(=O)c2sccc2N(C)c2nc(Nc3ccc(S(N)(=O)=O)cc3)ncc21
Activity [1]: 100%
Kd [2]: 0.019 µM
Activity [3]: 100%
Activity [4]: 39%
Activity [5]: 21%
Activity [6]: 100%
Activity [7]: 78%
IC50 [8]: 1.04 µM
Activity [9]: 96%
Activity (Mus musculus): Active
Kd [10]: 0.014 µM
MRT inf [11]: 7.34 h
Activity [12]: 100%
Activity [13]: 86%
Activity [14]: 100%
IC50 [15]: 0.0182 µM
Kd [16]: 0.077 µM
Activity [17]: 90%
Activity [18]: 74%
Activity [19]: 99%
Activity [20]: 100%
Activity [21]: 100%
Activity [22]: 100%
Activity [23]: 65%
Activity [24]: 70%
Activity [25]: 100%
